Laboratory results from ChEMBL document CHEMBL4513216, “Probing the Open Global Health Chemical Diversity Library for Multistage-Active Starting Points for Next-Generation Antimalarials” (ACS Infect Dis, 2020).

Assay: Toxicity liver stage against HepG2, at 10uM
Format: cell-based
Parameters: test concentration 10 uM, cell line HepG2-A16-CD81EGFP
Details: human, HepG2-A16-CD81EGFP cells; read-out: INHIBITION
Procedure, shortened: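 Uninfected HepG2-A16-CD81EGFP cells, 3 × 10^3 per well, 1536-well, plated on prespotted compound at 10 μM final, parasite-free screening media added to match infected plates; puromycin 10 μM positive, DMSO 0.5% negative; run in parallel with 48 h PbLuc assay at 37 °C, 5% CO2; viability by CellTiter-Glo luminescence, normalized to controls.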

| Structure (SMILES) | cytotoxicity at 10 µM [%] |
| --- | --- |
| COc1ccc(OC)c(CNc2c(O)c(=O)c2=O)c1 | 7.08 |
| CC(=O)N1N=C(c2ccco2)OC1C(=O)NCCc1ccc(O)cc1 (stereo not given) | -1.19 |
| Cc1cc(C)nc(N2CCC(C(=O)Nc3ncc[nH]3)CC2)n1 | 4.47 |
| CCOc1ccc(NC(=O)Nc2cc(N3CCCCC3)ncn2)cc1 | 2.21 |
| CCOCc1cncc2c1CCN(S(=O)(=O)c1ccc(C)cc1)C2 | 11.2 |
| O=C(Cc1cccs1)N1CCc2nnc(COc3cncnc3)n2CC1 | 8.61 |
| CC(C)N1c2sc(-c3ccsc3)nc2CC1C(=O)NC1CCCC1 (stereo not given) | 9.1 |
| Cc1noc([C@@]23CCO[C@@H]2CCN(C(=O)CCC(C)C)C3)n1 | 10.3 |
| COCCC(=O)N1CCC2(CCCN2Cc2cccc(Cl)c2)C1 (stereo not given) | 10.6 |
| CNC(=O)C1Cn2ccnc2C2(CCN(C(=O)c3ccccn3)CC2)O1 (stereo not given) | -144 |
| COc1cccc(CNc2c(C)cnc3c2c(=O)n(C)c(=O)n3C)c1 | 21.1 |
| CC(=O)N1CCC2(CC1)CC[C@@]1(C(=O)N(C)C)CN(S(C)(=O)=O)C[C@@H]21 | -1.56 |
| CCN(CC)C(=O)c1ccn(COc2cccc(Cl)c2Cl)n1 | 49.4 |
| Cc1cc(C)n(CCC(=O)N2CCC(c3nc(C)no3)CC2)n1 | 23.3 |
| Cc1noc(C2CCCN(C(=O)c3cc(-c4ccccc4)on3)C2)n1 (stereo not given) | -7.14 |
| CCn1nc(C)c2nc(C(C)C)nc(NCC(C)C)c21 | 15.5 |
| Cc1noc(C)c1-c1nc(C2CCCN(C(=O)C(C)C)C2)ccc1CO (stereo not given) | 0.983 |
| CC(C)CC(NC(=O)c1ccco1)c1nc2cccnc2n1C (stereo not given) | 6.08 |
| CN1CC(=O)N(C2CCNCC2)Cc2c(NCC(C)(C)C)ncnc21 | 6.2 |
| CC1CCCCN1C(=O)c1ccc(=O)[nH]n1 (stereo not given) | 3.95 |
| CC(C)c1nc(CS(=O)(=O)Cc2noc(C3CC3)n2)cs1 | 6.16 |
| CN1CCN(c2ccc(NCc3ccc([S+](C)[O-])cc3)cn2)CC1 (stereo not given) | 9.84 |

| Structure (SMILES) | cytotoxicity at 10 µM [%] |
| --- | --- |
| Cc1nn(C)c(C)c1CC(=O)NCC1(C(N)=O)CCOCC1 | 0.63 |
| CCc1c(NCc2ccncc2)cnn1CC(C)C | 7.81 |
| Cc1ccc(NCCCNC(=O)NCc2c(C)cc(C)[nH]c2=O)nc1 | -45.2 |
| CS(=O)(=O)c1ccc2c(c1)N(C(=O)Cc1ccc(F)cc1)CCC2 | 9.95 |
| CCc1ccc(O)c(C(=O)N2CCN(CC(=O)N(C)C)CC2)c1 | 2.8 |
| O=S(=O)(Cc1ccccc1)NCC1CCCN(Cc2cccs2)C1 (stereo not given) | 3.3 |
| CCS(=O)(=O)N(C)C1CCN(C(=O)c2ccc(Cl)cc2)CC1 | -5.87 |
| CCN1CCN(C(=O)c2ccnc(N(C)C)c2)CC1 | -0.0916 |
| CCC(C)(CC)NC(=O)COc1nn(C)c2nc(C)cc(C)c12 | -6.17 |
| CNC(=O)Cc1coc(-c2ccc(F)cc2)n1 | -4.15 |
| COc1cc(C(=O)N(Cc2cccs2)C2CC2)cc2c1OCCO2 | 8.45 |
| Cc1nc(C)c(CC(=O)NCc2cccnc2OC2CCCC2)c(=O)[nH]1 | -5.87 |
| CCC(NCc1ncc[nH]1)c1nc(C(F)(F)F)cs1 (stereo not given) | 8.02 |
| COc1ccc(C(=O)NCCCNc2ncccn2)cc1F | -10.5 |
| COc1ncccc1C(=O)N1CCCC1c1nc(-c2ccccc2)n[nH]1 (stereo not given) | -8.76 |
| N#CCCN(Cc1cccnc1)C(=O)Cc1ccc(-n2cnnn2)cc1 | 2.32 |
| COc1ccc(N(Cc2ccco2)C(=O)C2CCOC2)cc1F (stereo not given) | -10.8 |
| COc1ccc(NC(=O)c2ccccc2NCc2ncnn2C)cc1 | 2.06 |
| Cc1cccc2c1NC1(CCOCC1)NC2=O | -49.6 |
| Cc1ncsc1CNC(=O)N(Cc1ccccc1)CC(C)(C)O | -10.2 |
| CCNC(=O)CN(CC)Cc1nc2c(F)cccc2n1CC | 9.57 |
| CC(C)C(C)(C#N)NC(=O)Cn1cc(-c2ccccc2)cn1 (stereo not given) | 8.34 |

| Structure (SMILES) | cytotoxicity at 10 µM [%] |
| --- | --- |
| Cc1ccc2cc(C(=O)N3CCCN(C)CC3)ccc2n1 | -54.3 |
| CC(Sc1nnc(C2CC2)n1CC(N)=O)c1ccc(F)cc1F (stereo not given) | -1.7 |
| CO[C@H]1CC[C@H]2[C@H]1OCCN2C(=O)c1nn(C)c2ccccc12 | 5.33 |
| Cc1ccc(N2CCC3(CCN(Cc4csc(C)n4)C3=O)C2)nn1 (stereo not given) | -111 |
| c1cc(CN2CCCC3(CCN(CC4CCCO4)CC3)C2)n[nH]1 (stereo not given) | -101 |
| CC(=O)N1CCn2c(C(=O)N(C)C)cnc2C1 | 1.54 |
| O=C1CC(c2ccncc2)C2(CCN(CCO)CC2)N1 (stereo not given) | -3.4 |
| OC(c1cccs1)C1CCN(c2ncccn2)CC1 (stereo not given) | -52.5 |
| Cc1cccc(=O)n1CCC(=O)N1CC[C@@](O)(C2CCC2)[C@H](C)C1 | 5.8 |
| COC(=O)C1CCN(CC2(c3ccc(C)cn3)CCNCC2)CC1 | -0.471 |
| CN1CCCCC1CCC(=O)NCCCn1nccc1C1CC1 (stereo not given) | -22.9 |
| Cc1cccc(OC2CCN(c3nc(N)nc4[nH]cnc34)CC2)c1 | 35.4 |
| CC(C)Cc1ncc2c(n1)CN(c1nc(N(C)C)nc3c1CCCC3)C2 | 2.27 |
| O=C1CCC2(CCN(c3cccc(C(F)(F)F)n3)CC2)CN1CCO | -18.2 |
| CN1CCc2[nH]nc(C(=O)N3CCCC4(CN(C)C(=O)O4)C3)c2C1 (stereo not given) | -53.6 |
| CCN(C)C(=O)c1cccc(S(=O)(=O)NCCc2csc(N)n2)c1 | -45.2 |
| O=C(CNCC1(O)CCCN(Cc2cccc(F)c2F)C1=O)NC1CC1 (stereo not given) | -4.02 |
| CN(C)C(=O)N1CCCC(C(=O)N(C)CCCc2cnn(C)c2)C1 (stereo not given) | -0.645 |
| COCC(NC1CCSCC1)c1ccnn1C (stereo not given) | 13.5 |
| CCc1cn[nH]c1C1CCCN(C(=O)c2ncoc2C(C)C)C1 (stereo not given) | 1.86 |
| O=C(CCc1nc2ccccc2[nH]1)NC1CCOC2(CCOCC2)C1 (stereo not given) | 9.64 |
| CCc1cc(N[C@@H](CC(C)C)C(N)=O)n2nc(C)c(C)c2n1 | 7.33 |

| Structure (SMILES) | cytotoxicity at 10 µM [%] |
| --- | --- |
| CNS(=O)(=O)c1ccc(CN2CCCN(c3ccccc3)CC2)cc1 | 10.9 |
| CC(C)OC(=O)N1CCC(Cc2cccc(C(N)=O)c2)C1 (stereo not given) | 7.56 |
| CCOC(=O)c1coc(N2CCN(Cc3cccc(OC)c3)C(=O)C2)n1 | -1.83 |
| Cc1ncsc1-c1nc(CC2CCN(C)CC2)nn1Cc1ccccc1 | 10.2 |
| CN(C)CC1(O)CCCN(Cc2ccccc2OCC(=O)N(C)C)C1 (stereo not given) | -1.21 |
| CC(C)[C@@H]1CN(C(=O)CN(C)Cc2ccccc2)C[C@H]1C(=O)O | -3.99 |
| CC(C(=O)N1CCn2cncc2C1)N1CCCC1 (stereo not given) | 6.38 |
| COc1cccc2c1OCC(C(=O)NCc1c(C)noc1C)C2 (stereo not given) | -15.5 |
| CCC(Nc1nc(C(C)C)nc2c1cnn2C)c1ccncc1 (stereo not given) | -48 |
| CCOCCC(=O)N1CCCC(c2ncc[nH]2)C1 (stereo not given) | -9.43 |
| O=C(CCc1ccccc1)C1CCCN(C(=O)c2ncc(F)cc2F)C1 (stereo not given) | -17.4 |
| Cc1ccc(-c2nc(CNC3CCc4ncnn4C3)cs2)cc1 (stereo not given) | -9.27 |
| CCCc1nc(CNCC2CCCN2c2cccnn2)cs1 (stereo not given) | -7.07 |
| CC(C(=O)N1CCCN(Cc2cnn(C)c2)CC1)n1ccnc1 (stereo not given) | -13.8 |
| Cc1cc(C)c(CNC(=O)NC(C)c2ccc3c(c2)CCC3)c(=O)[nH]1 (stereo not given) | 27.4 |
| CCOC(C)C(=O)N1CCCN(Cc2csc(CC)n2)CC1 (stereo not given) | -13 |
| Cc1cnc(CN(C)C2CCN(CCCc3cnn(C)c3)C2)o1 (stereo not given) | 2.61 |
| O=C(CN1CCc2cncnc2C1)Nc1ccc(Cl)cn1 | -3.24 |
| COc1cc(S(=O)(=O)N2CCc3ccccc32)cc(C(=O)O)c1OC | -7.54 |
| CCc1cccc(N2CCC(NC(=O)C3CCCO3)CC2)c1 (stereo not given) | -14.3 |
| N#Cc1ccccc1OCCN1CCCC1Cn1cncn1 (stereo not given) | -10.7 |
| COCCc1noc(CN2CCc3nn(C(C)C)c(=O)cc3C2)n1 | -14.9 |

| Structure (SMILES) | cytotoxicity at 10 µM [%] |
| --- | --- |
| CCOc1cc(C)nc(N2CCN(C(=O)c3ccc[nH]3)CC2)n1 | -4 |
| CC(C)c1nc2c(n1C)CCN(Cc1nc(-c3ccsc3)no1)C2 | -6.46 |
| Cc1ccc(-n2nnc(C(=O)Nc3cc(C)nn3C)c2C2CC2)cc1 | 0.888 |
| Cc1cc(CNc2cc(Cl)ccc2OCCS(C)(=O)=O)no1 | -2.27 |
| CCn1ncc2c1CCCC2NCc1cc(Cl)c(OC)c(OC)c1 (stereo not given) | 24.4 |
| Cc1ccc(C(=O)N2CCCC(C(=O)N3CCCCC3)C2)c(O)c1 (stereo not given) | -7.52 |
| CCCn1nc2c(cc1=O)CN(CCCS(N)(=O)=O)CC2 | -2.48 |
| CC(C)(C)C(O)CN1CCN(C(=O)c2cccc3ncccc23)CC1 (stereo not given) | 4.67 |
| COCCN1C[C@@H]2COC[C@@H](CC(=O)NCc3cccnc3)[C@@H]2C1 | 12 |
| Cc1cnccc1-c1cnn(CCNC(=O)c2ccncc2)c1C1CC1 | 6.95 |
| c1coc(CN2CCO[C@H]3[C@H](OCC4CCCC4)CC[C@@H]32)c1 | 19.7 |
| CN(C)C(=O)CO[C@H]1CN(Cc2ccc3c(c2)OCO3)[C@@H]2COC[C@H]12 | 5.9 |
| C[C@@H]1CN(Cc2ccsc2)C[C@]12CCN(Cc1cccnc1)C2=O | 7.62 |
| CCC(N)C(=O)N1CCC(OCc2ccc(Cl)c(Cl)c2)CC1 (stereo not given) | -12 |
| Cc1ccc(C(=O)N2CC3(CCCCC3)c3cc(C(=O)O)ccc32)cn1 | 11.2 |
| CCCN1CCC(c2nc3ccc(-c4cccc(F)c4)cn3n2)CC1 | -125 |
| Cc1noc(C)c1CN1CCOCC12CCN(c1ncccn1)CC2 | -104 |
| CN1CCCN(C(=O)c2cc(-c3cc[nH]n3)n3ccccc23)CC1 | 11 |
| O=C(C1=CCCC1)N1C[C@H]2CCC[C@@]2(COCc2ccncc2)C1 | 2.78 |
| Fc1cccc(-c2nnn3c2COCC(CNCc2nccs2)C3)c1 (stereo not given) | -112 |
| CN1C(=O)[C@@H]2CC[C@H]1CN(Cc1cccc(OCc3ccccn3)c1)C2 | 5.52 |
| CC(C)Cn1cc2nc(N3CCCC3)[nH]cc-2c1=O | 9.6 |
